Reference: ChEMBL document CHEMBL1124408, “3-aminopyridazine derivatives with atypical antidepressant, serotonergic, and dopaminergic activities” (J Med Chem, 1989)

Columns and labels:
Mus musculus [1] = assay: Compound was tested for antidepressant activity against reserpine induced ptosis in mice after intraperitoneal administration.; value ranges from 14-18; format: functional; details: ip
Outline: (§1)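 Female CD1 mice (18-22 g) received the drug in distilled water/gum tragacanth ip at multiple doses (7-20 mice/dose), given together with reserpine (2 mg/kg iv). One hour later, palpebral ptosis (half or more of the lid closed) was scored all-or-none. Screening dose was at most 50% of the seizure threshold dose.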

Mus musculus [2] = assay: Serotonergic activity was determined by measuring the potentiation of 5-hydroxytryptophan in mice upon ip administration; format: functional
Outline: (§2)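 Drug was injected ip in distilled water/gum tragacanth to female CD1 mice (18-22 g) at multiple doses (7-20 mice/dose), 30 min before a threshold dose of L-5-HTP (200 mg/kg ip). Mice were held singly in small cages, and tremor was scored all-or-none over the 20 min after L-5-HTP.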

Mus musculus [3] = assay: Ability to modify turning behavior of mice after intraperitoneal administration; format: functional; details: ip, read-out: MED
Outline: (§3)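 Female CD1 mice (25-30 g) were lesioned by stereotaxic injection of 6-OHDA (10 μg in 1 μL saline with 1 mg/mL ascorbic acid) into the right striatum under pentobarbitone (60 mg/kg ip). Seven days later, drug in distilled water/gum tragacanth was given ip at multiple doses (7-20 mice/dose). Ipsilateral turns were counted for 2 min starting 30 min post-dose.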

[4] = Acute toxicity in mice after intraperitoneal administration.; details: mouse, in vivo, ip, LD50
Mus musculus [5] = assay: Compound was tested for antidepressant activity against reserpine induced ptosis in mice after intraperitoneal administration.; value ranges from 5.9-6.7; format: functional; details: ip; outline: as §1
Mus musculus [6] = assay: Serotonergic activity by measuring the potentiation of 5-hydroxy tryptophan in mice upon ip administration; value ranges from 3.0-4.0; format: functional; outline: as §2
Mus musculus [7] = assay: Antidepressant activity against reserpine induced ptosis in mice after intraperitoneal administration.; format: functional; details: ip; outline: as §1
Mus musculus [8] = assay: Compound was tested for antidepressant activity against reserpine induced ptosis in mice after intraperitoneal administration.; value ranges from 3.2-6.3; format: functional; details: ip; outline: as §1
Mus musculus [9] = assay: Serotonergic activity by measuring the potentiation of 5-hydroxy tryptophan in mice upon ip administration; the value ranges from 3-38; format: functional; outline: as §2
Mus musculus [10] = assay: Ability to modify turning behavior of mice after intraperitoneal administration.; format: functional; details: ip, read-out: MED; outline: as §3
Mus musculus [11] = assay: Compound was tested for antidepressant activity against reserpine induced ptosis in mice after intraperitoneal administration.; value ranges from 0.13-0.22; format: functional; details: ip; outline: as §1
Mus musculus [12] = assay: Compound was tested for antidepressant activity against reserpine induced ptosis in mice after intraperitoneal administration.; value ranges from 31-38; format: functional; details: ip; outline: as §1
Mus musculus [13] = assay: Compound was tested for antidepressant activity against reserpine induced ptosis in mice after intraperitoneal administration; value ranges from 1.8-4.1; format: functional; details: ip; outline: as §1
Mus musculus [14] = assay: Serotonergic activity by measuring the potentiation of 5-hydroxy tryptophan in mice upon ip administration; value ranges from 3-7.9.; format: functional; outline: as §2
Mus musculus [15] = assay: Compound was tested for antidepressant activity against reserpine induced ptosis in mice after intraperitoneal administration.; value ranges from 9-12; format: functional; details: ip; outline: as §1
Mus musculus [16] = assay: Serotonergic activity by measuring the potentiation of 5-hydroxy tryptophan in mice upon ip administration; value ranges from 1.4-2.1; format: functional; outline: as §2
Mus musculus [17] = assay: Compound was tested for antidepressant activity against reserpine induced ptosis in mice after intraperitoneal administration.; value ranges from 5-9; format: functional; details: ip; outline: as §1
Mus musculus [18] = assay: Compound was tested for antidepressant activity against reserpine induced ptosis in mice after intraperitoneal administration.; value ranges from 1.9-10.7; format: functional; details: ip; outline: as §1
Mus musculus [19] = assay: Serotonergic activity by measuring the potentiation of 5-hydroxy tryptophan in mice upon ip administration; value ranges from 1.9-11.7.; format: functional; outline: as §2

Compound	ED50 (Mus musculus [2])	minimal effective dose (Mus musculus [3])	LD50 [4]	ED50 (Mus musculus [7])	also measured
Cc1cc(-c2ccccc2)nnc1NCCN	> 30 mg/kg	0.5 mg/kg	300 mg/kg		ED50 (Mus musculus [1]): 16 mg/kg
c1ccc(-c2ccc(NCCN3CCOCC3)nn2)cc1		0.5 mg/kg	250 mg/kg		ED50 (Mus musculus [5]): 6 mg/kg; ED50 (Mus musculus [6]): 3.7 mg/kg
Cc1cc(-c2ccc(N)cc2)nnc1NCCN1CCOCC1		> 2 mg/kg	15 mg/kg	> 5 mg/kg	
Cc1cc(Cc2ccccc2)nnc1NCCN1CCOCC1	> 10 mg/kg	2 mg/kg	30 mg/kg	> 10 mg/kg	
Cc1cc(C2CCCCC2)nnc1NCCN1CCOCC1		> 10 mg/kg	43 mg/kg		ED50 (Mus musculus [8]): 4.5 mg/kg; ED50 (Mus musculus [9]): 16 mg/kg
Cc1cc(-c2ccccc2Cl)nnc1NCCN1CCOCC1		1 mg/kg	7 mg/kg	> 5 mg/kg	
c1ccc(-c2cc(-c3ccccc3)c(NCCN3CCOCC3)nn2)cc1	> 25 mg/kg	> 2 mg/kg	150 mg/kg	> 50 mg/kg	
CN1Cc2c(N)cccc2C(c2ccccc2)C1 (configuration not stated) [NOMIFENSINE]	> 30 mg/kg				minimal effective dose (Mus musculus [10]): 5 mg/kg; ED50 (Mus musculus [11]): 0.17 mg/kg
CCOC(=O)c1cc(-c2ccccc2)nnc1NCCN1CCOCC1		0.5 mg/kg	180 mg/kg	> 50 mg/kg	
CCc1cc(-c2ccccc2)nnc1NCCN1CCOCC1	> 10 mg/kg	2 mg/kg	31 mg/kg	> 10 mg/kg	
Cc1cc(-c2ccccc2)nnc1NC(C)CN (configuration not stated)	> 30 mg/kg	2 mg/kg	> 200 mg/kg		ED50 (Mus musculus [12]): 34 mg/kg
Cc1cc(-c2cccc(Cl)c2)nnc1NCCN1CCOCC1	> 10 mg/kg	> 2 mg/kg	21 mg/kg	> 10 mg/kg	
CN(C)CCCN1c2ccccc2CCc2ccc(Cl)cc21 [CLOMIPRAMINE]					ED50 (Mus musculus [13]): 3.3 mg/kg; ED50 (Mus musculus [14]): 4.8 mg/kg
Cc1cc(-c2ccsc2)nnc1NCCN1CCOCC1		> 10 mg/kg	72 mg/kg		ED50 (Mus musculus [15]): 10 mg/kg; ED50 (Mus musculus [16]): 1.7 mg/kg
CCN(CC)CCNc1nnc(-c2ccccc2)cc1C	> 30 mg/kg	> 10 mg/kg	80 mg/kg	> 30 mg/kg	
Cc1ccc(-c2cc(C)c(NCCN3CCOCC3)nn2)cc1	> 15 mg/kg	0.5 mg/kg	51 mg/kg	> 15 mg/kg	
Cc1cc(-c2ccccc2)nnc1NCCN1CCCC1			70 mg/kg	> 30 mg/kg	
NC(=O)c1cc(-c2ccccc2)nnc1NCCN1CCOCC1	> 60 mg/kg	2 mg/kg		> 40 mg/kg	
COc1cccc(-c2cc(C)c(NCCN3CCOCC3)nn2)c1	> 5 mg/kg	0.5 mg/kg	18 mg/kg		ED50 (Mus musculus [17]): 6 mg/kg
Cc1cc(-c2ccc(F)cc2)nnc1NCCN1CCOCC1		2 mg/kg	45 mg/kg		ED50 (Mus musculus [18]): 4.5 mg/kg; ED50 (Mus musculus [19]): 4.7 mg/kg
Cc1cc(-c2cccc3ccccc23)nnc1NCCN1CCOCC1	> 2.5 mg/kg	0.01 mg/kg	7 mg/kg	> 2.5 mg/kg	
Cc1cc(-c2ccccc2)nnc1NCCCCN	> 30 mg/kg	0.1 mg/kg	300 mg/kg	> 50 mg/kg	
COc1ccc(-c2cc(C)c(NCCN3CCOCC3)nn2)cc1	> 5 mg/kg	> 2 mg/kg	19 mg/kg	> 5 mg/kg	
Clc1ccccc1Cc1cc(-c2ccccc2)nnc1NCCN1CCOCC1	> 50 mg/kg	10 mg/kg	95 mg/kg	> 50 mg/kg	
